Data on 1 compound can be found in paper PMC4788533 (Investigational new drugs, 2015).

Data set [1] deals with ERK phosphorylation. The settings on record: peripheral blood mononuclear cells and tumor biopsies; cited from earlier work.
Data set [2] is described as follows: Selumetinib plasma pharmacokinetics. The format is in vivo, human. To be noted: for Log (Cmax (ng/mL) – dose normalized) / Log(AUC 0-∞ (ng/mL × hr) – dose normalized): mean ± SD; for half-life: T ½. Put shortly: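 Patients with refractory solid tumours or KRAS-mutant CRC took oral MEK inhibitor capsules fasting, with the morning dose ≥1 h before the anti-EGFR antibody (400 mg/m2 IV load, then 250 mg/m2 weekly; 28-day cycles). EDTA plasma was drawn at baseline and 0.5–12 h post-dose on C1D1, and assayed by validated LC-MS/MS (LOD 3.91 ng/ml). Analysis was noncompartmental. Dose levels 1–2 were pooled.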

The format of data set [3] is in vivo, human. To be noted: PO BID, with cetuximab 250 mg/m^2 weekly following a 400 mg/m^2 load.
For data set [4] the following is noted: solid formulation, orally twice daily; cited from earlier work.
[5] abbreviates: day 1 of cycle 1, dose level 1 (selumetinib 50mg), N=6, mean ± SD.
Setting [6] is: day 1 of cycle 1, dose level 1 and 2 combined (N=10).
Setting [7] is: day 1 of cycle 1, dose level 2 (selumetinib 50mg), N=4, mean ± SD.
[8] abbreviates: day 1 of cycle 1, dose level 3 incl. expansion cohort (N=22).
Setting [9] is: human, plasma, oral, 50 mg, day 1 of cycle 1, dose level 1 (selumetinib 50mg), N=6, mean ± SD.
[10] abbreviates: human, plasma, oral, 50 mg, day 1 of cycle 1, dose level 2 (selumetinib 50mg), N=4, mean ± SD.

On to `Cn1cnc2c(F)c(Nc3ccc(Br)cc3Cl)c(C(=O)NOCCO)cc21` [selumetinib], for which the “ERK phosphorylation following selumetinib treatment” value in data set [1] was “Inhibition of ERK phosphorylation was observed”. The Cl/F in data set [2] (setting [5]) was determined as 23.9 ± 5.48 L/h; in data set [2] (setting [7]), 21.0 ± 2.53 L/h. Also, the V/F turned out to be 76.9 ± 18.1 L in data set [2] (setting [5]) and 70.4 ± 19.7 L in data set [2] (setting [7]). In addition, the “Log (Cmax (ng/mL) – dose normalized)” value in data set [2] (setting [6]) came out at 3.19 ± 0.23; in data set [2] (setting [8]), 3.00 ± 0.43. Besides, the entries for the “Log(AUC 0-∞ (ng/mL × hr) – dose normalized)” value in data set [2] (setting [6]) and in data set [2] (setting [8]) were 4.23 ± 0.17 and 4.24 ± 0.54, respectively. In addition, the Cmax was 1143 (CV 0.28) ng/mL in data set [2] (day 1 of cycle 1, dose level 2 (selumetinib 50mg), N=4, geometric mean (CV)) and 1320 ng/mL in data set [2] (human, plasma, oral, 50 mg, Cmax, day 1 of cycle 1, dose level 1 (selumetinib 50mg), N=6, geometric mean (CV)). In data set [2] (human, plasma, oral), this compound gave an AUC of 3210 to 5200 ng·h/mL. In addition, the AUC(0-inf) in data set [2] (human, plasma, oral, 50 mg, day 1 of cycle 1, dose level 1 (selumetinib 50mg), N=6, geometric mean (CV)) was determined as 3210 ng·h/mL; in data set [2] (human, plasma, oral, 50 mg, day 1 of cycle 1, dose level 1 and 2 combined (50mg dose, N=10), geometric mean (CV)), 3450 ng·h/mL; in data set [2] (human, plasma, oral, 50 mg, day 1 of cycle 1, dose level 2 (selumetinib 50mg), N=4, geometric mean (CV)), 3610 ng·h/mL. Besides, the half-life was 2.28 ± 0.55 h in data set [2] (setting [9]) and 2.31 ± 0.55 h in data set [2] (setting [10]). Also, the values for the Tmax in data set [2] (setting [9]) and in data set [2] (setting [10]) were 1.13 ± 0.25 h and 1.92 ± 1.28 h, respectively. The “maximum tolerated dose of the combination, selumetinib part” value in data set [3] is on record as 75 mg. Further, in data set [4], the “maximum tolerated dose (MTD) of selumetinib, single agent” value is on record as 75 mg.

By AUC is commonly meant the area under the concentration-time curve, a measure of exposure. Higher therefore signals more exposure. A word on the AUC(0-inf): it is the area under the concentration-time curve extrapolated to infinity. For orientation: half-life means how long it takes for the measured level to halve. A higher half-life goes with slow decline. For orientation: Tmax means the time at which the peak concentration occurs.
